ChEMBL document CHEMBL4385606, “3,5,7-Substituted Pyrazolo[4,3- d]pyrimidine Inhibitors of Cyclin-Dependent Kinases and Their Evaluation in Lymphoma Models” (J Med Chem, 2019)
Calls of active or inactive are those of the source. The rule behind the calls is not given here.

How the values were obtained:
[1] = test system: MCF7; test: Antiproliferative activity against human MCF7 cells assessed as growth inhibition measured after 72 hrs by calcein AM dye-based fluorescence assay; assay type: functional, cell-based; conditions: MCF7, 72 h
Procedure, shortened: (§1)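 Cells exposed in triplicate to six concentrations for 72 h; calcein AM added for 1 h, live-cell fluorescence read at 485/538 nm (ex/em). GI50 taken from dose-response curves.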

[2] = molecular target: Cyclin-dependent kinase 2 (Homo sapiens) (UniProt P24941); test: Inhibition of CDK2 in human Mino cells assessed as decrease in phosphorylation of RNA polymerase 2 C-terminal domain at Ser 5 residue at 12.5 nM by immunoblotting analysis; assay type: cell-based; conditions: TDE = time-dependent effect
Procedure, shortened: (§2)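 MINO lymphoma cells were treated at 12.5 nM, with time points over 24 h. Lysates were separated by SDS-PAGE and blotted to nitrocellulose. Phospho-RNA polymerase II CTD (Ser2, Ser5) and phospho-Rb (Ser608, Ser780) were probed with primary antibodies overnight and peroxidase-conjugated secondaries. Detection was by chemiluminescence on a CCD camera.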

[3] = organism: Homo sapiens; test: Induction of apoptosis in human Mino cells assessed as decrease in XIAP level at 12.5 nM for 2 to 24 hrs by immunoblotting analysis; assay type: functional, cell-based
Procedure, shortened: (§3)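 Lymphoma cell lines were cultured as the providers instruct and exposed to compound at several doses or for several times. Lysates were run on SDS-PAGE and blotted to nitrocellulose. Blots were blocked, incubated overnight with primary antibodies diluted in PBS with 5% milk and 0.1% Tween 20, then with peroxidase-conjugated secondaries, and detected by chemiluminescence on a CCD camera.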

[4] = test system: Maver1; test: Antiproliferative activity against human Maver1 cells assessed as growth inhibition measured after 72 hrs by calcein AM dye-based fluorescence assay; assay type: functional, cell-based; conditions: Maver1, 72 h; procedure, shortened: as §1
[5] = test system: Mus musculus; test: Ex vivo antitumor activity against human UPF1H cells xenografted NSG mouse decrease in phosphorylation of RNA polymerase 2 C-terminal domain at Ser 5 residue at 5 to 10 mg/kg, iv measured after 24 hrs by immunoblotting analysis; assay type: functional, organism-based
Procedure, shortened: (§4)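 Female NSG mice, 8-12 weeks old, implanted s.c. with lymphoma cells. Once tumors were palpable, mice received a single tail-vein i.v. dose (5 or 10 mg/kg) of compound dissolved in PBS. Mice were euthanized 24 h later. Tumors were excised, filtered through 45 µm nylon mesh and lysed, then proteins were analysed by immunoblotting.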

[6] = test system: Mus musculus; test: Ex vivo antitumor activity against human Mino cells xenografted NSG mouse assessed as cleavage of PARP1 at 5 to 10 mg/kg, iv measured after 24 hrs by immunoblotting analysis; assay type: functional, organism-based
Procedure, shortened: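 NSG mice bearing palpable s.c. tumors received a single i.v. dose (5 or 10 mg/kg) and were euthanized after 24 h. Excised tumors were filtered through 45 µm nylon mesh, lysed and run on SDS-PAGE, transferred to nitrocellulose, probed overnight with primary antibodies in PBS with 5% milk and 0.1% Tween 20, then peroxidase secondaries, with chemiluminescent detection.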

[7] = test system: Mus musculus; test: Ex vivo antitumor activity against human UPF1H cells xenografted NSG mouse decrease in phosphorylation of Rb at […] residue at 5 to 10 mg/kg, iv measured after 24 hrs by immunoblotting analysis; assay type: functional, organism-based; procedure, shortened: as §4
[8] = Antiproliferative activity against human OCI-Ly2 cells measured after 72 hrs by calcein AM dye-based fluorescence assay; assay type: functional; procedure, shortened: as §1
[9] = molecular target: CDK2/Cyclin A2 (Homo sapiens, UniProt P24941); test: Inhibition of GST-tagged CDK2/Cyclin-A2 (unknown origin) expressed in Escherichia coli using histone H1 as substrate measured in presence of [gamma-33P]ATP
[10] = Antiproliferative activity against human Mino cells measured after 72 hrs by calcein AM dye-based fluorescence assay; assay type: functional; procedure, shortened: as §1
[11] = test system: TMD8; test: Antiproliferative activity against human TMD8 cells assessed as growth inhibition measured after 72 hrs by calcein AM dye-based fluorescence assay; assay type: functional, cell-based; conditions: TMD8, 72 h; procedure, shortened: as §1
[12] = test system: Mus musculus; test: Ex vivo antitumor activity against human UPF1H cells xenografted NSG mouse decrease in phosphorylation of RNA polymerase 2 C-terminal domain at Ser 2 residue at 5 to 10 mg/kg, iv measured after 24 hrs by immunoblotting analysis; assay type: functional, organism-based; procedure, shortened: as §4
[13] = organism: Homo sapiens; test: Induction of apoptosis in human Mino cells assessed as caspase 7 activation at 1.5 to 12.5 nM after 24 hrs by immunoblotting analysis; assay type: functional, cell-based; procedure, shortened: as §3
[14] = molecular target: Cyclin-dependent kinase 7 (Homo sapiens) (UniProt P50613); test: Inhibition of CDK7 in human Mino cells assessed as decrease in phosphorylation of RNA polymerase 2 C-terminal domain at Ser 5 residue at 12.5 nM by immunoblotting analysis; assay type: cell-based; conditions: TDE = time-dependent effect; procedure, shortened: as §2
Sequence of Cyclin-dependent kinase 7 (Homo sapiens) (P50613 whole entry, the tested form may be a part): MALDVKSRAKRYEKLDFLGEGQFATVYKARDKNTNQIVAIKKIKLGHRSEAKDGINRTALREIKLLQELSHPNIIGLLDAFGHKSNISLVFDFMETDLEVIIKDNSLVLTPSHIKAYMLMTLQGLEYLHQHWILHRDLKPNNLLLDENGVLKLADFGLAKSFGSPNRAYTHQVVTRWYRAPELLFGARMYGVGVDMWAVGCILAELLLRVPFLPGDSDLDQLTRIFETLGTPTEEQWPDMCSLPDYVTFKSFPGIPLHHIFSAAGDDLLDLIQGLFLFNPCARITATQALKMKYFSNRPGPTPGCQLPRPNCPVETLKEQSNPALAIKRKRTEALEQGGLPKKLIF

[15] = Antiproliferative activity against human OCI-Ly2 cells assessed as growth inhibition measured after 72 hrs by calcein AM dye-based fluorescence assay; assay type: functional, cell-based; procedure, shortened: as §1
[16] = test system: HT; test: Antiproliferative activity against human HT cells assessed as growth inhibition measured after 72 hrs by calcein AM dye-based fluorescence assay; assay type: functional, cell-based; procedure, shortened: as §1
[17] = test system: Mus musculus; test: Ex vivo antitumor activity against patient derived VFN-M1 cells xenografted NSG mouse assessed as down regulation of XIAP expression at 10 mg/kg, iv measured after 24 hrs by immunoblotting analysis; assay type: functional, organism-based; procedure, shortened: as §4
[18] = test system: Maver1; test: Induction of apoptosis in human Maver1 cells assessed as activation of caspase-7 at 1.5 to 12.5 nM after 24 hrs by immunoblot analysis; assay type: functional, cell-based; procedure, shortened: as §3
[19] = organism: Homo sapiens; test: Induction of apoptosis in human Mino cells assessed as effect on BCL-xL protein expression at 1.5 to 12.5 nM after 24 hrs by immunoblotting analysis; assay type: functional, cell-based; procedure, shortened: as §3
[20] = molecular target: Cyclin-dependent kinase 9 (Homo sapiens) (UniProt P50750); test: Inhibition of CDK9 in human Mino cells assessed as decrease in phosphorylation of Rb at Ser 608 residue at 12.5 nM by immunoblotting analysis; assay type: cell-based; conditions: TDE = time-dependent effect
Sequence of Cyclin-dependent kinase 9 (Homo sapiens) (P50750 whole entry): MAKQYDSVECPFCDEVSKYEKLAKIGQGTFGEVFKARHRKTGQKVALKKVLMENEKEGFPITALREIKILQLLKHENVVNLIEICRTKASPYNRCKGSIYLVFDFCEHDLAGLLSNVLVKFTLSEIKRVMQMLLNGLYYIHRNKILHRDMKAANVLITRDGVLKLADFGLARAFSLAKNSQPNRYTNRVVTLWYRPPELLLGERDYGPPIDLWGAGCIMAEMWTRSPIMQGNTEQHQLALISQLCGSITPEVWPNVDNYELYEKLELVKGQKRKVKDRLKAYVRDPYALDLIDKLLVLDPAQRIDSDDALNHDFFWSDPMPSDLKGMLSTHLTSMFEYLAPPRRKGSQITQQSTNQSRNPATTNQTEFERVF
Procedure, shortened: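 MINO lymphoma cells exposed to 12.5 nM for up to 24 h (time course). Lysates separated by SDS-PAGE, transferred to nitrocellulose, probed overnight with specific primary antibodies diluted in PBS with 5% milk and 0.1% Tween 20, then peroxidase-conjugated secondaries; chemiluminescence imaged with a CCD camera.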

[21] = organism: Homo sapiens; test: Induction of apoptosis in human Mino cells assessed as effect on BCL-2 protein expression at 1.5 to 12.5 nM after 24 hrs by immunoblotting analysis; assay type: functional, cell-based; procedure, shortened: as §3
[22] = test system: K562; test: Antiproliferative activity against human K562 cells assessed as growth inhibition measured after 72 hrs by calcein AM dye-based fluorescence assay; assay type: functional, cell-based; conditions: K562, 72 h; procedure, shortened: as §1
[23] = organism: Homo sapiens; test: Induction of apoptosis in human Mino cells assessed as reduction in MCL1 expression at 1.5 to 12.5 nM after 24 hrs by immunoblotting analysis; assay type: functional, cell-based; procedure, shortened: as §3
[24] = molecular target: T1, Serine/threonine-protein kinase Chk2 (Homo sapiens, UniProt O96017); test: Inhibition of CHK2 (unknown origin)
T1 sequence (O96017 whole entry): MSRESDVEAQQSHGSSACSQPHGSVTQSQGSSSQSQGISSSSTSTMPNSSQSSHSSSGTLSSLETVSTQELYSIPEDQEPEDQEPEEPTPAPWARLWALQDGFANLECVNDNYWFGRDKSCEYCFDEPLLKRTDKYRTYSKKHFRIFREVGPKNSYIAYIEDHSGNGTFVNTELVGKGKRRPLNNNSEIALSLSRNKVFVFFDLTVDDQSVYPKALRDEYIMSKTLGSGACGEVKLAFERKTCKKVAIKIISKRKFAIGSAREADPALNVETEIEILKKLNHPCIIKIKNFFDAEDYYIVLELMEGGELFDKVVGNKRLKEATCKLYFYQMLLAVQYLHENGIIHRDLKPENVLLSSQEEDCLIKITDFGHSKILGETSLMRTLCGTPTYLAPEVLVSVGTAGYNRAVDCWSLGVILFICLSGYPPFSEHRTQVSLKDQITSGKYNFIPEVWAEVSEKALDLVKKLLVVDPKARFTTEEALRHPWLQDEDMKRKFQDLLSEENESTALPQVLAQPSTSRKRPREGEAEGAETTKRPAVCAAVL

[25] = molecular target: T1, Serine/threonine-protein kinase Chk2; test: Inhibition of CHK2 (unknown origin) assessed as residual activity at 1 uM relative to control
Procedure, shortened: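 Single-concentration screen at 1 µM across a panel of 50 protein kinases sampling the human kinome; read-out is residual kinase activity (%).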

[26] = test system: THP-1; test: Antiproliferative activity against human THP1 cells assessed as growth inhibition measured after 72 hrs by calcein AM dye-based fluorescence assay; assay type: functional, cell-based; conditions: THP-1, 72 h; procedure, shortened: as §1

GI50 [1]: 21.6 nM | IC50 [1]: 16 nM | inhibition [2]: Tde | IC50 [9]: 6 nM | inhibition [14]: Tde | inhibition [20]: Tde | GI50 [22]: 36 nM | IC50 [22]: 36 nM | IC50 [24]: 525 nM | Activity [25]: 18% | GI50 [26]: 19 nM | IC50 [26]: 19 nM
SMILES: CC(C)c1n[nH]c2c(NCc3ccc(-c4ccccn4)cc3)nc(SCCN)nc12
Activity [3]: Active | GI50 [4]: 13 nM | IC50 [4]: 13 nM | Activity [5]: Active | Activity [6]: Active | Activity [7]: Active | GI50 [8]: 28 nM | GI50 [10]: 41 nM | GI50 [11]: 12 nM | IC50 [11]: 12 nM | Activity [12]: Active | Activity [13]: Active | GI50 [15]: 23 nM | IC50 [15]: 23 nM | GI50 [16]: 19 nM | IC50 [16]: 19 nM | Activity [17]: Active | Activity [18]: Active | Activity [19]: inactive | Activity [21]: inactive | Activity [23]: Active
